SMILES strings stand for the structures. Activity calls are given as the source filed them.

Results on four molecules are retold here after ChEMBL document CHEMBL4354866, “TREK Channel Family Activator with a Well-Defined Structure-Activation Relationship for Pain and Neurogenic Inflammation” (J Med Chem, 2020).

The subject of assay [1] is Mus musculus. The assay is described as follows: Analgesic activity in mouse model of spared nerve injury assessed as reduction in cold hyperalgesia at 30 mg/kg, ip measured at 7 days interval for up to 21 days post spared nerve injury by cold plantar test. It is filed as functional, organism-based. In outline: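 Male mice (BALB/c or C57BL/6, 6-8 weeks) after SNI; compound given i.p. in 5% DMSO, 5% Tween 80, 90% saline. Mice acclimated 3 days on a 6 mm glass plate. A syringe packed with powdered dry ice was applied under the centre of the left hindpaw. Paw withdrawal latency was timed by stopwatch with a 30 s cutoff. Groups compared by unpaired t test or Mann-Whitney.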

Assay [2] has as its target T1, Potassium channel subfamily K member 2 (Homo sapiens) (UniProt O95069).
T1 sequence (whole entry): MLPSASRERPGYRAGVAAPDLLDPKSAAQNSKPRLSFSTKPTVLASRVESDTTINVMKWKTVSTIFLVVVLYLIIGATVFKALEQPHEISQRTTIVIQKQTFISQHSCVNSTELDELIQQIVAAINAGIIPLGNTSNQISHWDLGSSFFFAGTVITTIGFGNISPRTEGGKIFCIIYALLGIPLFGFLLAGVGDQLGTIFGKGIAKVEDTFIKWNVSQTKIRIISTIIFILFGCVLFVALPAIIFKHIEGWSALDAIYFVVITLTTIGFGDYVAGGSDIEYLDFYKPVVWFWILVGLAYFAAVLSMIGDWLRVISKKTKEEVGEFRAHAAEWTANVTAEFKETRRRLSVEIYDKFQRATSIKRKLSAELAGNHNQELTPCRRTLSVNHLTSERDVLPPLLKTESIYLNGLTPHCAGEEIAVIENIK
The assay is described as follows: Activation of recombinant human TREK1 expressed in HEK293T cells assessed as increase in K+ current amplitude at 30 uM by whole cell voltage clamp electrophysiological analysis. It is filed as cell-based.

In assay [3] the target is T1, Potassium channel subfamily K member 2 (Homo sapiens). The assay is described as follows: Activation of recombinant human TREK1 expressed in HEK293T cells assessed as increase in K+ current amplitude at 1 mM by whole cell voltage clamp electrophysiological analysis. It is filed as cell-based.
The test system of assay [4] is Mus musculus. The experiment in a line: Analgesic activity in cerulein-induced mouse model of acute pancreatitis assessed as reduction in pancreatic edema at 10 mg/kg, ip administered at 2 hrs interval for 10 hrs starting from post-first cerulein challenge and measured 12 hrs post-first cerulein challenge by H and E staining based histopathological analysis. It is filed as functional, organism-based. In outline: (§1)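 Cerulein pancreatitis: 7 hourly i.p. injections of 50 µg/kg; 10 mg/kg compound i.p. at 2, 4, 6, 8 and 10 h. Mice killed at 12 h and pancreas harvested for MPO activity and H&E histology. Ten random fields per slide scored blind by two observers for edema, inflammatory infiltration and acinar necrosis; n = 6.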

Assay [5] concerns Mus musculus. The assay is described as follows: Analgesic activity in cerulein-induced mouse model of acute pancreatitis assessed as reduction in pancreatic necrosis at 10 mg/kg, ip administered at 2 hrs interval for 10 hrs starting from post-first cerulein challenge and measured 12 hrs post-first cerulein challenge by H and E staining based histopathological analysis. It is filed as functional, organism-based. The procedure, abridged:
as §1

Assay [6] relates to Mus musculus. The assay is described as follows: Analgesic activity in cerulein-induced mouse model of acute pancreatitis assessed as reduction in myeloperoxidase activity at 10 mg/kg, ip administered at 2 hrs interval for 10 hrs starting from post-first cerulein challenge and measured 12 hrs post-first cerulein challenge. It is filed as functional, organism-based. The procedure, abridged:
as §1

The test system of assay [7] is Mus musculus. The experiment in a line: Analgesic activity in mouse assessed as increase in tail flick latency time at 5 mg/kg, ip at 52 degC by tail immersion test. It is filed as functional, organism-based. The procedure, abridged:
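Male BALB/c or C57BL/6 mice, 6–8 weeks, acclimated in a holder 15 min/day for 3 days. Distal 3 cm of tail immersed at 5, 20, 40, 46 or 52 °C; flick latency recorded, cut-off 15 s. Compound i.p. in 5% DMSO/5% Tween 80/90% saline (1.25–10 mg/kg at 52 °C; 5 mg/kg across temperatures).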
A general note: Hot-plate and tail-flick tests time the reaction to a heat stimulus.

The subject of assay [8] is Mus musculus. The assay is described as follows: Analgesic activity in cerulein-induced mouse model of acute pancreatitis assessed as reduction in pancreatic inflammatory infiltration at 10 mg/kg, ip administered at 2 hrs interval for 10 hrs starting from post-first cerulein challenge and measured 12 hrs post-first cerulein challenge by H and E staining based histopathological analysis. It is filed as functional, organism-based. In outline: as §1

As for `CC(C)C[C@H](CN)CC(=O)O`, the result in the assay on Mus musculus [1] was Active.
On to `COC(=O)[C@H]1CC[C@@H](C(=O)Nc2ccc(-c3nc4ccc(C)cc4s3)cc2)C1`, for which, in assay [2], the outcome was inactive.
Take `C[N+](C)(C)CCSS(C)(=O)=O`: the result in assay [3] was inactive.
As for `Cc1ccc2nc(-c3ccc(NC(=O)C4CCCC4)cc3)sc2c1`, the result (with Mus musculus [4]; in the assay with Mus musculus [5]; in the assay on Mus musculus [6]; in assay [2]; with Mus musculus [7]; in the assay with Mus musculus [8]) was inactive.
